Source: ChEMBL document CHEMBL1122088, “Synthesis of analogues of the carboxyl protease inhibitor pepstatin. Effect of structure in subsite P3 on inhibition of pepsin” (J Med Chem, 1982)
Active and inactive are the calls of the source. The rule behind the calls is not given here. Square brackets hold non-standard residues; d marks the D form. Peptide text beside a SMILES is read from it. * marks the point of attachment. Sta = CC(C)C[C@H](N)[C@@H](O)CC(=O)O; Isovaleryl = CC(C)CC(=O)*; NHIsopentyl = CC(C)CCN*

Legend:
Pepsin A (Sus scrofa) [1] = molecular target: Pepsin A (Sus scrofa) (UniProt P00791); assay: The compound was tested for time dependent inhibition against carboxyl protease (pepsin); Yes
Pepsin A = Pepsin A (Sus scrofa, UniProt P00791); assay: The compound was tested for inhibition of carboxyl protease (pepsin) inhibition
How it was run: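 Porcine pepsin was assayed spectrophotometrically with the heptapeptide substrate Phe-Gly-His-Phe(NO2)-Phe-Ala-Phe-OMe (Km 4.0×10^-5 M). Fractional velocity (Vi/V0) was plotted against inhibitor concentration to obtain IC50. IC50 was converted to Ki with Cha's equation, Ki = (IC50 − Et/2)(1 + S/Km)^-1, using total enzyme and substrate concentrations. Time-dependent inhibitors were preincubated with enzyme for 10 min, and steady-state velocities were used.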

Pepsin A (Sus scrofa) [2] = molecular target: Pepsin A (Sus scrofa) (UniProt P00791); assay: The compound was tested for time dependent inhibition against carboxyl protease (pepsin); No inhibition

Chain of Pepsin A (P00791 whole entry): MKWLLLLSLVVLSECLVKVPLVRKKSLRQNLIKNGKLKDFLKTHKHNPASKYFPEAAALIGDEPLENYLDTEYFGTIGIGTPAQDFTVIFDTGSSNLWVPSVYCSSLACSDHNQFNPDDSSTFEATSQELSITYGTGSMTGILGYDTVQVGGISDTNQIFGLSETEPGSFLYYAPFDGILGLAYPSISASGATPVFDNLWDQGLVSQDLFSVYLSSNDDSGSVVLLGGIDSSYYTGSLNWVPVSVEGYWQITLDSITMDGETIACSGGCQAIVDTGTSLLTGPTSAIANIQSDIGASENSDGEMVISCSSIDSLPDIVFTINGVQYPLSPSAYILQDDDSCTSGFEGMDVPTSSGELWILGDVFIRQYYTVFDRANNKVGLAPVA
Chain of Pepsin A (Sus scrofa) (P00791 60-385 limits assumed): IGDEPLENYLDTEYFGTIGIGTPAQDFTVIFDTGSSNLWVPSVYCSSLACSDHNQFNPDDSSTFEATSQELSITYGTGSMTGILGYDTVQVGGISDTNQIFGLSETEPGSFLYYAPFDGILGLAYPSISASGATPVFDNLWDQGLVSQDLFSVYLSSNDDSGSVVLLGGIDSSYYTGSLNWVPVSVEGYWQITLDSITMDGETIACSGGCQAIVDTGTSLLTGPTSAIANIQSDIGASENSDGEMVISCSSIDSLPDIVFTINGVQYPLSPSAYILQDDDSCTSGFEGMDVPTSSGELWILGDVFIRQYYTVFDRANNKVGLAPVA

| Structure (SMILES) | TDI (Pepsin A (Sus scrofa) [1]) | Ki (Pepsin A) | TDI (Pepsin A (Sus scrofa) [2]) |
| --- | --- | --- | --- |
| CC(C)CCNC(=O)[C@H](C)NC(=O)C[C@H](O)[C@H](CC(C)C)NC(=O)[C@@H](NC(=O)[C@H](NC(=O)OC(C)(C)C)C(C)C)C(C)C | Active | 11 nM | – |
| CC(C)CCNC(=O)[C@H](C)NC(=O)C[C@H](O)[C@H](CC(C)C)NC(=O)[C@@H](NC(=O)CC(C)(C)C)C(C)C | – | 7.5 nM | inactive |
| CC(C)CCNC(=O)[C@H](C)NC(=O)C[C@H](O)[C@H](CC(C)C)NC(=O)[C@@H](NC(=O)OC(C)C)C(C)C | – | 8.6 nM | inactive |
| CC(C)CCNC(=O)[C@H](C)NC(=O)C[C@H](O)[C@H](CC(C)C)NC(=O)[C@@H](NC(=O)OC(C)(C)C)C(C)C | – | 170 nM | inactive |
| CC(C)CCNC(=O)[C@H](C)NC(=O)C[C@H](O)[C@H](CC(C)C)NC(=O)[C@@H](NC(=O)[C@@H](NC(=O)OC(C)(C)C)C(C)C)C(C)C | Active | ~6 nM | – |

These reach a lower Ki (Pepsin A). Values come first.

| TDI (Pepsin A (Sus scrofa) [1]) | Ki (Pepsin A) | TDI (Pepsin A (Sus scrofa) [2]) | Structure (SMILES) |
| --- | --- | --- | --- |
| Active | 2.9 nM | – | CC(C)CCNC(=O)[C@H](C)NC(=O)C[C@H](O)[C@H](CC(C)C)NC(=O)[C@@H](NC(=O)CC(C)C)C(C)C |
| Active | 1.6 nM | – | CC(C)CCNC(=O)[C@H](C)NC(=O)C[C@H](O)[C@H](CC(C)C)NC(=O)[C@@H](NC(=O)C(C)C)C(C)C |
| Active | 0.31 nM | – | CCC(C)C(=O)N[C@H](C(=O)N[C@@H](CC(C)C)[C@@H](O)CC(=O)N[C@@H](C)C(=O)NCCC(C)C)C(C)C (stereo not given in full) |
| Active | 0.18 nM | – | CCC(CC)C(=O)N[C@H](C(=O)N[C@@H](CC(C)C)[C@@H](O)CC(=O)N[C@@H](C)C(=O)NCCC(C)C)C(C)C |
| Active | ~0.1 nM | – | CC(C)CCNC(=O)[C@H](C)NC(=O)C[C@H](O)[C@H](CC(C)C)NC(=O)[C@@H](NC(=O)[C@@H](NC(=O)CC(C)C)C(C)C)C(C)C (Isovaleryl-VV[Sta]A-NHIsopentyl) |
